Experimental data published in ChEMBL document CHEMBL2380217, “Design, synthesis, and biological evaluation of aminoalkylindole derivatives as cannabinoid receptor ligands with potential for treatment of alcohol abuse” (J Med Chem, 2013).
Calls of active or inactive are those of the source. The rule behind the calls is not given here.

Tests used:
[1] = target: Cannabinoid receptor 2 (Mus musculus) (UniProt P47936); experiment: Displacement of [3H]CP-55940 from mouse […] CB2 receptor at 1 uM after 90 mins by scintillation counting analysis; assay type: tissue-based
Summary of the method: (§1)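 Buffer: 50 mM Tris, 0.05% BSA, 0.1% ethanol; triplicate. Non-specific binding with 10 μM WIN-55,212-2. Bound ligand collected by GF/B filtration and counted by liquid scintillation. Specific binding expressed as % of that without competitor.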

[2] = target: Cannabinoid receptor 1 (Mus musculus) (UniProt P47746); experiment: Displacement of [3H]CP-55940 from mouse brain CB1 receptor at 1 uM after 90 mins by scintillation counting analysis; assay type: tissue-based; summary of the method: as §1
[3] = target: T1, Cannabinoid receptor 2 (Homo sapiens, UniProt P34972); experiment: Agonist activity at human CB2 receptor transfected in CHO cells assessed as inhibition of forskolin-stimulated adenylyl cyclase activity after 15 mins by liquid scintillation spectrophotometry; assay type: functional, cell-based
Summary of the method: (§2)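 Neuro2A-WT (endogenous CB1), CHO-hCB2 or CHO-WT cells, 4 million per well, attached overnight. Labelled 4 h at 37 °C with [3H]adenine 2.5 μCi/mL plus 0.5 mM IBMX. Then 15 min at 37 °C in KRH buffer with 0.5 mM IBMX, 10 μM forskolin, and vehicle (0.2% ethanol) or compound (0.1 nM–10 μM), triplicate. Stopped with HCl; [3H]cAMP isolated on acidic alumina, counted by scintillation. Expressed as % of vehicle cAMP. Antagonist added 5 min before agonist.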

[4] = target: Cannabinoid receptor 1 (Mus musculus, UniProt P47746); experiment: Agonist activity at CB1 receptor in mouse Neuro2a cells assessed as inhibition of forskolin-stimulated adenylyl cyclase activity after 15 mins by liquid scintillation spectrophotometry; assay type: functional, cell-based
Summary of the method: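 Neuro2A cells with endogenous CB1, plated overnight to 80–90% confluency, labelled 4 h at 37 °C with [3H]adenine (2.5 μCi/mL) plus 0.5 mM IBMX. Then 15 min at 37 °C in Krebs Ringer HEPES with 0.5 mM IBMX, 10 μM forskolin and compound (0.1 nM–10 μM; 10 μM for the screen) or 0.2% ethanol vehicle, in triplicate. HCl stop, alumina column. [3H]cAMP is given as % of vehicle.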

[5] = target: T1, Cannabinoid receptor 2; experiment: Agonist activity at human CB2 receptor transfected in CHO cells assessed as inhibition of forskolin-stimulated adenylyl cyclase activity at 10 uM after 15 mins by liquid scintillation spectrophotometry; assay type: functional, cell-based; summary of the method: as §2
[6] = target: Cannabinoid receptor 1 (Mus musculus) (UniProt P47746); experiment: Agonist activity at CB1 receptor in mouse Neuro2a cells assessed as inhibition of forskolin-stimulated adenylyl cyclase activity at 10 uM after 15 mins by liquid scintillation spectrophotometry; assay type: functional, cell-based; summary of the method: as §2
[7] = test system: Mus musculus; experiment: Agonist activity at CB1 receptor in Swiss mouse assessed as hypothermic effect at 10 mg/kg, ip; assay type: functional, organism-based; parameters: dose 10 mg/kg
Summary of the method: (§3)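 Male NIH Swiss mice (25–30 g) with glass-encapsulated radiotelemetry probes implanted in the peritoneal cavity; at least 7 days of recovery, housed singly. Baseline recorded for at least 1 hr, then i.p. injection of drug or vehicle. […] Groups of 4–8. One-way ANOVA with Tukey.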

[8] = target: Cannabinoid receptor 1 (Mus musculus) (UniProt P47746); experiment: Antagonist activity at CB1 receptor in mouse Neuro2a cells assessed as forskolin-stimulated adenylyl cyclase activity at 1 uM after 15 mins by liquid scintillation spectrophotometry in presence of JWH-073; assay type: functional, cell-based; summary of the method: as §2
[9] = test system: Mus musculus; experiment: Inhibition of ethyl alcohol-induced conditioned place preference in Swiss mouse at 10 mg/kg, ip administered 1 hr prior to ethyl alcohol pairing; assay type: functional, organism-based; parameters: dose 10 mg/kg
Summary of the method: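 Male NIH Swiss mice in 3-compartment chambers. 30-min pre-test to find preferred side. Then Mon–Thu daily: saline in the preferred side (30 min) and, ~4 h later, 2 g/kg ethanol in the non-preferred side (30 min). Compound 10 mg/kg given 1 h before each ethanol pairing. Friday post-test; score = post minus pre time on the ethanol side. One-way ANOVA with Tukey.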

[10] = test system: Mus musculus; experiment: Toxicity in Swiss mouse assessed as reduction in body weight at 10 mg/kg, ip for 10 days; assay type: organism-based; parameters: dose 10 mg/kg, route intraperitoneal; conditions: in vivo, 240 h
Summary of the method: (§4)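 Male NIH Swiss mice in a two-bottle home-cage choice, 10% (v/v) ethanol vs water, 24 h access. Intake read twice weekly and bottle positions switched. Preference = ethanol/total fluid × 100. After stable baseline (<10% variation over 3 days), 10 mg/kg i.p. daily for 10 days. Vehicle: 8% Tween/92% water, given for 10 days. Body weight tracked.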

[11] = test system: Mus musculus; experiment: Toxicity in Swiss mouse assessed as alteration in total fluid intake at 10 mg/kg, ip for 10 days; assay type: organism-based; parameters: dose 10 mg/kg, route intraperitoneal; conditions: in vivo, 240 h; summary of the method: as §4
[12] = test system: Mus musculus; experiment: Reduction in ethyl alcohol preference in Swiss mouse at 10 mg/kg, ip for 10 days; assay type: functional, organism-based; parameters: dose 10 mg/kg; summary of the method: as §4
[13] = test system: Mus musculus; experiment: Antagonist activity at CB1 receptor in Swiss mouse assessed as reduction in hypothermic effect at 10 mg/kg, ip administered 30 mins prior to JWH-073 addition; assay type: functional, organism-based; parameters: dose 10 mg/kg; summary of the method: as §3
[14] = test system: CHO; experiment: Effect on adenylyl cyclase activity in wild type CHO cells at 10 uM; assay type: cell-based; conditions: Cricetulus griseus; summary of the method: as §2

Sequence of Cannabinoid receptor 2 (Mus musculus) (P47936 whole entry): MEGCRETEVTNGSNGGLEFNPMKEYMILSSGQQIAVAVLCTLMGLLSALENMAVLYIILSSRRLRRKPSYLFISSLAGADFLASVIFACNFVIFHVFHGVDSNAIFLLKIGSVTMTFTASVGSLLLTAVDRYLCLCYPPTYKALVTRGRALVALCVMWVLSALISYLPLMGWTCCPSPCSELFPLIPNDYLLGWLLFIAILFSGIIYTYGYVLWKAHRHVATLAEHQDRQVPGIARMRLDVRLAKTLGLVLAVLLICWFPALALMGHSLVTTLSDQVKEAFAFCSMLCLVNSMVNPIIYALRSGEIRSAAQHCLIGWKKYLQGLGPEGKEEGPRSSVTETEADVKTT
T1 sequence (P34972 whole entry): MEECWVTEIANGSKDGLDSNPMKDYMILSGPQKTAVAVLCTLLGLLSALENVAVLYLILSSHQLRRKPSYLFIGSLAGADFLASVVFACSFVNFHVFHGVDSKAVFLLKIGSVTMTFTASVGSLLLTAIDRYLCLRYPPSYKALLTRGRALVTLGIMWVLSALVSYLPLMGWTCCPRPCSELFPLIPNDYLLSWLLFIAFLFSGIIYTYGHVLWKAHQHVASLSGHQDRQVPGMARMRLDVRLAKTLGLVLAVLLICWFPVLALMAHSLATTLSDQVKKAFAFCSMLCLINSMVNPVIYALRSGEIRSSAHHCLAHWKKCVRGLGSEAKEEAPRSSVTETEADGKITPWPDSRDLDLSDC
Sequence of Cannabinoid receptor 1 (Mus musculus) (P47746 whole entry): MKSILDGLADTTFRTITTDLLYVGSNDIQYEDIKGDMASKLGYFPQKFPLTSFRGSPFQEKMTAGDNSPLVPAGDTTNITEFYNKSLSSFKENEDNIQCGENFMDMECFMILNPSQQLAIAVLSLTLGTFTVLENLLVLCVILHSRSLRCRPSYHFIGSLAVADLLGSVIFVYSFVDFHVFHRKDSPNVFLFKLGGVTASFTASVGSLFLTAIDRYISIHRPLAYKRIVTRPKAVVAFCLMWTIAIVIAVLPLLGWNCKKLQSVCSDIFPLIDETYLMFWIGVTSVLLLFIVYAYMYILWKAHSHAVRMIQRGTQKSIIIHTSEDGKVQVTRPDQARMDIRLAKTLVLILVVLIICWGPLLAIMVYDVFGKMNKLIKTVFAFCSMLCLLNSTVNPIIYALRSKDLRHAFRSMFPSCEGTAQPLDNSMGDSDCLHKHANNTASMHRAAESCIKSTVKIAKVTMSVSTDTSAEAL
Sequence of Cannabinoid receptor 1 (P47746 whole entry): as above

Compound	Activity [1] [%]	Activity [2] [%]	inhibition [5] [%]	inhibition [6] [%]	also measured
CCCCn1cc(C(=O)Cc2ccccc2)c2cccc(O)c21	20	21			
CCCCn1cc(C(=O)c2cccc3ccccc23)c2cccc(O)c21	90	99	38	55	Ki [3]: 78.3 nM; IC50 [4]: 225 nM; Ki [4]: 24.2 nM
CCCCn1cc(C(=O)c2cccc3ccccc23)c2ccccc21					Activity [7]: Active; Ki [3]: 9.8 nM; Ki [4]: 12.9 nM
CC1=CC[C@@H]2[C@@H](C1)c1c(O)cc(CC#CCCCNS(C)(=O)=O)cc1OC2(C)C					Activity [8]: Active
CCCCn1cc(C(=O)c2cccc3ccccc23)c2cc(O)ccc21	91	97	37	39	
CCCCn1cc(C(=O)Cc2cccc(F)c2)c2cccc(OC)c21	91	63			
CCCCCCC(C)(C)c1ccc([C@@H]2C[C@H](O)CC[C@H]2CCCO)c(O)c1				45	
CCCCn1cc(C(=O)Cc2cccc(F)c2F)c2cccc(OC)c21	97	80	-6	35	
Cc1c(C(=O)NN2CCCCC2)nn(-c2ccc(Cl)cc2Cl)c1-c1ccc(Cl)cc1 [RIMONABANT]					Activity [9]: Active; Activity [10]: Toxic; Activity [11]: Toxic; Activity [12]: Active
CCCCn1cc(C(=O)Cc2ccc(F)cc2)c2cccc(CC)c21	88	63			
CCCCn1cc(Cc2cccc3ccccc23)c2cccc(OC)c21	97	90	33	18	Activity [9]: Active; Activity [10]: Non-toxic; Activity [11]: Toxic; Activity [12]: Active; Activity [13]: Active; Activity [14]: inactive; Activity [8]: Active
CCCCn1cc(-c2cccc3ccccc23)c2cccc(OC)c21	97	98	37	39	
CCCCn1cc(C(=O)c2ccc(F)cc2)c2cccc(OC)c21	99	84	38	45	
CCCCn1cc(C(=O)Cc2ccc(OC)cc2)c2cccc(OC)c21	64	38			
CCCCn1cc(C(=O)Cc2ccc(F)c(F)c2)c2cccc(OC)c21	80	41			
CCCCn1cc(C(=O)Cc2ccc(F)cc2)c2cccc(OC)c21	80	55	22	-4	
CCCCn1cc(C(=O)Cc2ccccc2F)c2cccc(OC)c21	99	84	1	45	
CCCCn1cc(C(=O)Cc2cccc3ccccc23)c2cccc(OC)c21	91	81		34	
CCCCn1cc(C(=O)Cc2ccccc2)c2cccc(OC)c21	91	69	16	34	
CCCCn1cc(C(=O)Cc2ccc(O)cc2)c2cccc(O)c21	10	10			
CCCCn1cc(C(=O)c2cccc3ccccc23)c2cc(OC)ccc21	90	90	31	47	
CCCCn1cc(C(=O)Cc2ccc(F)cc2)c2cccc(O)c21	10	29			
CCCCn1cc(C(=O)Cc2cccc3ccccc23)c2cccc(O)c21	21	37			
COc1cccc2c(C(=O)c3cccc4ccccc34)cn(CCN3CCOCC3)c12	100	100	37	39	
CCCCn1cc(C(=O)c2cccc3ccccc23)c2cccc(OC)c21	100	93	52	51	
CCCCn1cc(-c2ccc3ccccc3c2)c2cccc(OC)c21	91	82	20.8	16	Activity [9]: Active; Activity [10]: Non-toxic; Activity [11]: Toxic; Activity [12]: Active; Activity [13]: Active; Activity [14]: inactive; Activity [8]: Active
